Measurements reported in ChEMBL document CHEMBL1123901, “Inhibition of delayed hypersensitivity reactions by cinnamyl 1-thioglycosides” (J Med Chem, 1987).

How the values were obtained:
Format in all cases: functional
[1] = species on record: Cavia porcellus; test: Effect on guinea pig T cell proliferation was tested by measuring the incorporation of [3H]thymidine uptake at the concentration of 250 uM
Procedure, shortened: (§1)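 Strain 2 female guinea pigs were immunized with 100 μg OVA in CFA split over the footpads. At day 14 they received mineral oil ip, and the exudate was collected 4 days later. T cells were enriched on nylon wool. 2×10^5 cells per well were cultured with 10% irradiated (2100 rads) exudate cells, OVA (10 μg/mL) and compound, for 72 h at 37 °C in 5% CO2. [3H]thymidine (1 μCi) was added 18-24 h before harvest. Triplicate wells; mean Δcpm ± SD.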

[2] = species on record: Cavia porcellus; test: Effect on guinea pig T cell proliferation was tested by measuring the incorporation of [3H]thymidine uptake at the concentration of 750 uM; procedure, shortened: as §1
[3] = species on record: Cavia porcellus; test: Effect on guinea pig T cell proliferation was tested by measuring the incorporation of [3H]-thymidine uptake at the concentration of 100 uM; procedure, shortened: as §1
[4] = species on record: Cavia porcellus; test: Effect on guinea pig T cell proliferation was tested by measuring the incorporation of [3H]thymidine uptake at the concentration of 10 uM; procedure, shortened: as §1
[5] = species on record: Cavia porcellus; test: Effect on guinea pig T cell proliferation was tested by measuring the incorporation of [3H]thymidine uptake at the concentration of 500 uM; procedure, shortened: as §1
[6] = species on record: Cavia porcellus; test: Effect on guinea pig T cell proliferation was tested by measuring the incorporation of [3H]thymidine uptake at the concentration of 1000 uM; procedure, shortened: as §1
[7] = species on record: Cavia porcellus; test: Effect on guinea pig T cell proliferation was tested by measuring the incorporation of [3H]-thymidine uptake at the concentration of 0 uM; procedure, shortened: as §1
[8] = species on record: Cavia porcellus; test: Inhibitory activity against [3H]thymidine uptake by cinnamyl 1-thioglycosides in guinea pig T cell proliferation; details: Cavia porcellus, T-cell; procedure, shortened: as §1

| SMILES | Activity [1] | Activity [2] | Activity [3] | Activity [4] | Activity [5] | Activity [6] | Activity [7] | IC50 ([8]; 72 h) | IC50 [8] |
| --- | --- | --- | --- | --- | --- | --- | --- | --- | --- |
| COCC1OC(SC/C=C/c2ccccc2)C(O)C(O)C1O (stereo not given) | 1.23 Δcpm x10e-3 | 0 Δcpm x 10^-3 | 36.2 Δcpm x10e-3 | 97 Δcpm x10e-3 | 0 Δcpm x10e-3 | 0 Δcpm x10e-3 | 88 Δcpm x10e-3 | 41 µM | – |
| CC(=O)NCC1OC(SC/C=C/c2ccccc2)C(O)C(O)C1O (stereo not given) | 52.9 Δcpm x10e-3 | 38.8 Δcpm x 10^-3 | 66.6 Δcpm x10e-3 | 70.7 Δcpm x10e-3 | 39.3 Δcpm x10e-3 | 36 Δcpm x10e-3 | 79.8 Δcpm x10e-3 | – | – |
| OCC1OC(SCCCc2ccccc2)C(O)C(O)C1O (stereo not given) | 39.7 Δcpm x10e-3 | 18.5 Δcpm x 10^-3 | 59 Δcpm x10e-3 | 70.3 Δcpm x10e-3 | 34.2 Δcpm x10e-3 | 0 Δcpm x10e-3 | 72.8 Δcpm x10e-3 | 402 µM | – |
| OCC1OC(OCC2OC(SCC=Cc3ccccc3)C(O)C(O)C2O)C(O)C(O)C1O (stereo not given) | 34.1 Δcpm x10e-3 | 13.04 µM | 54.9 Δcpm x10e-3 | 64.2 Δcpm x10e-3 | 28.9 Δcpm x10e-3 | 3.85 Δcpm x10e-3 | 86.9 Δcpm x10e-3 | – | 340 µM |
| NCC1OC(SC/C=C/c2ccccc2)C(O)C(O)C1O (stereo not given) | 71.1 Δcpm x10e-3 | 0.02 Δcpm x 10^-3 | 101 Δcpm x10e-3 | 120 Δcpm x10e-3 | 1.23 Δcpm x10e-3 | 0.01 Δcpm x10e-3 | 81 Δcpm x10e-3 | – | – |
| O=C(CCCCC1CCSS1)NCC1OC(SC/C=C/c2ccccc2)C(O)C(O)C1O (stereo not given) | 0 Δcpm x10e-3 | 0 Δcpm x 10^-3 | 2.97 Δcpm x10e-3 | 75.2 Δcpm x10e-3 | 0 Δcpm x10e-3 | 0.08 Δcpm x10e-3 | 93.2 Δcpm x10e-3 | – | – |
